The record followed here is ChEMBL document CHEMBL1909618, “Non-steroidal dissociated glucocorticoid agonists: indoles as A-ring mimetics and function-regulating pharmacophores” (Bioorg Med Chem Lett, 2011).

Activity calls are given as the source filed them.

Series [1] addresses T1, Androgen receptor (Homo sapiens) (UniProt P10275).
T1 sequence (whole entry): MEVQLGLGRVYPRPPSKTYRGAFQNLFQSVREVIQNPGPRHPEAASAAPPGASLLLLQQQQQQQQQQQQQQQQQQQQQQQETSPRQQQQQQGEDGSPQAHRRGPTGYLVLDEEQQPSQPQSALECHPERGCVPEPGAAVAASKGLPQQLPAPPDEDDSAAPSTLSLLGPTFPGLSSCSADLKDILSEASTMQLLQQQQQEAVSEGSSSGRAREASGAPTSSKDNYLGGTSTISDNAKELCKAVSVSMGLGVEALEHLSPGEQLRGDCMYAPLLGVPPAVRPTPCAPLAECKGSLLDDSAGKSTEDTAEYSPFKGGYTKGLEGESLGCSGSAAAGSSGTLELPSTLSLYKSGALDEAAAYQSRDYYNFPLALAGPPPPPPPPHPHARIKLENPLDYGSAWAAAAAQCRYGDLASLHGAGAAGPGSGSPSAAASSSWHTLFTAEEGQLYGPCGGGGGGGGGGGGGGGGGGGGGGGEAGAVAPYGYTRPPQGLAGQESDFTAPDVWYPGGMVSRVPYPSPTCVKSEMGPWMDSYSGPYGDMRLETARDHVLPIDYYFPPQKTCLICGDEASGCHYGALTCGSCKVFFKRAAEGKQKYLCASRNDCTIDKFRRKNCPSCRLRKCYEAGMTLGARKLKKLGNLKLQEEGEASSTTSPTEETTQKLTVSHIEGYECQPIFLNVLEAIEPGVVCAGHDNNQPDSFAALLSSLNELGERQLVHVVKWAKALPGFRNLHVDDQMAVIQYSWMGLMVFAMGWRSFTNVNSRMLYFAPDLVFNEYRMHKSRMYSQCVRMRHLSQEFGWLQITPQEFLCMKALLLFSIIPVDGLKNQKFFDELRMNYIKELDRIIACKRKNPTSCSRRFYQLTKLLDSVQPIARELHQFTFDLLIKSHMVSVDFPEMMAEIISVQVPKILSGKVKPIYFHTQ
Kind of series: Displacement of [3H]-testosterone from human recombinant androgen receptor expressed in baculovirus infected insect cells at 1200 nM. In short, it runs like this:
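Competition of test compound at a single concentration against 10 nM ³H-testosterone for binding to recombinant human AR in lysates of baculovirus-infected cells. Dihydrotestosterone at 2 µM served as the positive control. Results are expressed as % of control.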
For orientation: Displacement assays read how much labelled ligand stays bound in the presence of the test substance.

The nature of series [2]: Half life in B10.R3 mouse at 1 mg/kg, iv. Type of series: ADME, organism-based. On the set-up: dose 1 mg/kg, route intravenous. The conditions noted are these: in vivo. In short, it runs like this: (§1)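 Mouse PK: IV dose 1 mg/kg in PEG400/water (70:30); oral dose 30 mg/kg given as a suspension in 30% Cremophor. Values are the mean of 3 mice.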
In series [3] the test system is Mus musculus. The experiment in a line: Antiinflammatory activity in po dosed mouse plasma assessed as inhibition of LPS-induced TNFalpha production administered 1 hr before LPS challenge measured after 1 hr. Format: functional. In short, it runs like this:
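Mice received compound orally in Cremophor RH 1 h before LPS challenge. Plasma TNF-α was measured 1 h after challenge. n = 8 per group; doses were 3 and 10 mg/kg.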

Series [4] relates to Mus musculus. Kind of series: Toxicity in B10.R3 mouse collagen-induced arthritis model assessed as change in body fat level at 30 mg/kg, po qd for 5 weeks relative to control. Format: organism-based. On the set-up: dose 30 mg/kg, route oral. The conditions noted are these: in vivo, 840 h. In short, it runs like this: (§2)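 Arthritic B10.RIII CIA mice were dosed orally once daily for 5 weeks. At day 35 they were anesthetized with ketamine (50 mg/kg) and xylazine (15 mg/kg). Body fat was assessed by whole-body density scan. Serum triglycerides were measured by enzymatic kit (Wako L-Type TG-H) and free fatty acids by NEFA-C. Results are expressed as % change versus vehicle and compared by t-test.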

The nature of series [5]: AUC (infinity) in Sprague-Dawley rat at 30 mg/kg, po. Format: ADME, organism-based. Set-up: dose 30 mg/kg, route oral, time infinity. As to conditions: plasma. In short, it runs like this:
(§3)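 Rat PK: IV dose 2 mg/kg in PEG400/water (70:30); oral dose 30 mg/kg in PEG400/H2O/Tween (80/18/2). Values are the mean of 3 rats.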

Series [6] is described as follows: Clearance in B10.R3 mouse at 1 mg/kg, iv. The conditions noted are these: in vivo. On the set-up: dose 1 mg/kg, route intravenous. Type of series: ADME, organism-based. Summed up:
as §1

In series [7] the test system is Mus musculus. Kind of series: Toxicity in B10.R3 mouse collagen-induced arthritis model assessed as change in body weight at 30 mg/kg, po qd for 5 weeks relative to control. Type of series: organism-based. On the set-up: dose 30 mg/kg, route oral. As to conditions: in vivo, 840 h.
Series [8] is described as follows: Oral bioavailability in B10.R3 mouse at 30 mg/kg. The conditions noted are these: in vivo. Type of series: ADME, organism-based. In short, it runs like this: as §1
The nature of series [9]: Half life in Sprague-Dawley rat at 2 mg/kg, iv. Format: ADME, organism-based. On the set-up: dose 2 mg/kg, route intravenous. The conditions noted are these: in vivo. Summed up:
as §3

A further series concerns the target T2, Glucocorticoid receptor (Homo sapiens, UniProt P04150).
T2 sequence (P04150 whole entry): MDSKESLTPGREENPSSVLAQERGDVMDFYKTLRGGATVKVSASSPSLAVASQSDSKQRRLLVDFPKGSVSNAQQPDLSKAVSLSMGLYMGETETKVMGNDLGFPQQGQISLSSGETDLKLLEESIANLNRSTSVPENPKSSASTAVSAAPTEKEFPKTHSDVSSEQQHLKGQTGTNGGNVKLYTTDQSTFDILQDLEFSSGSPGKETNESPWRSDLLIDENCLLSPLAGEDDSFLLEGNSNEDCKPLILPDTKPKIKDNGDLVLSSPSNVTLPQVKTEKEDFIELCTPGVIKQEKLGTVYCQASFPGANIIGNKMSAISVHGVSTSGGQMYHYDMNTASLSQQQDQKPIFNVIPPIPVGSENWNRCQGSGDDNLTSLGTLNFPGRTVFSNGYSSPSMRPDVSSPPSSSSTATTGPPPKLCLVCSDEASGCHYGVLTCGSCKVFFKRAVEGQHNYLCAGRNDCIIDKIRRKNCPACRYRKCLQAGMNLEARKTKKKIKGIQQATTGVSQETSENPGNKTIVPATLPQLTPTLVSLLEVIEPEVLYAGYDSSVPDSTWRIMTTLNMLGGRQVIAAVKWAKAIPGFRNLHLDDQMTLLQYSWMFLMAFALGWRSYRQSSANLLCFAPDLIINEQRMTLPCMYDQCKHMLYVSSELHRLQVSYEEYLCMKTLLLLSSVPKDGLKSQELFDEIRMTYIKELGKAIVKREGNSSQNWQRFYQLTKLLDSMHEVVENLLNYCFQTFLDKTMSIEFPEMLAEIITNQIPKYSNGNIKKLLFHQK
Kind of series: Agonist activity at glucocorticoid receptor in human HeLa cells transfected with luciferase gene linked to MMTV promoter assessed as luciferase transactivation activity. Format: functional, cell-based.

Series [10] deals with Mus musculus. Kind of series: Toxicity in B10.R3 mouse collagen-induced arthritis model assessed as change in serum triglyceride level at 30 mg/kg, po qd for 5 weeks relative to control. Format: organism-based. On the set-up: dose 30 mg/kg, route oral. As to conditions: in vivo, 840 h. In short, it runs like this: as §2
In series [11] the test system is Mus musculus. The experiment in a line: Antiarthritic activity in B10.R3 mouse collagen-induced arthritis model assessed as AUC of disease progression inhibition at 10 mg/kg, po qd for 5 weeks. Type of series: functional. The conditions noted are these: B10.R3, 840 h. In short, it runs like this:
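B10.RIII mice immunized with porcine type II collagen plus complete Freund's adjuvant were enrolled at the first signs of arthritis. They were dosed orally once daily for 5 weeks; vehicle was 30% Cremophor RH. All four paws were scored 1–4 (maximum 16 per animal). Disease-score AUCs from 10 mice per group were compared with vehicle by Mann–Whitney test.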

The subject of series [12] is Mus musculus. The experiment in a line: Toxicity in B10.R3 mouse collagen-induced arthritis model assessed as change in serum insulin level at 30 mg/kg, po qd for 5 weeks by ELISA relative to control. On the set-up: dose 30 mg/kg, route oral. Format: organism-based. As to conditions: in vivo, 840 h. (In general: ELISA stands for enzyme-linked immunosorbent assay.)
A short description of series [13]: Oral bioavailability in Sprague-Dawley rat at 30 mg/kg. Format: ADME, organism-based. As to conditions: in vivo. In short, it runs like this:
as §3

As to `COc1ccc(F)cc1C(C)(C)C[C@@](O)(Cc1cc2ccccc2[nH]1)C(F)(F)F`, the outcome in series [1] was inactive.
The term half-life denotes the time needed for the level to fall by half in the phase considered. Read a high half-life as slow decline. As a reminder, the ED50 is the midpoint of the dose-response relation. As a reminder, the AUC(0-inf) is the area under the concentration-time curve extrapolated to infinity. Low readings indicate less exposure, high ones more exposure. A word on the clearance: it is a measure of how efficiently the substance is removed, as volume per time. Usually bioavailability stands for the share of a dose that reaches the circulation, judged against a reference dose that is usually intravenous. Broadly, the EC50 is the concentration needed to bring the measured effect to its halfway point. What is called inhibition in vivo is the change of the read-out against control, counted positive when it falls. On to `CC(C)(C[C@@](O)(Cc1cc2ccc(C#N)cc2[nH]1)C(F)(F)F)c1cc(S(C)(=O)=O)cc2c1OCC2`, for which the half-life in [2] is 2.5 h; in series [9], 1.7 h. For the same molecule, the ED50 in the series on Mus musculus [3] is under 3 mg/kg. The Activity in the series with Mus musculus [4] is listed as 6%; in the series with Mus musculus [7], -8%; in the series with Mus musculus [10], 11%; in the series on Mus musculus [12], -29%. In series [5], this molecule registered an AUC(0-inf) of 4850 ng·h/mL. For the same molecule, in series [6], the clearance was found to be 4 mL/min/kg. Also, the bioavailability was found to be 26% in series [8] and 51% in series [13]. Besides, the EC50 on Glucocorticoid receptor was over 2000 nM. Besides, in the series with Mus musculus [11], the inhibition in vivo at 10 mg/kg came to 62%.
